Published values collected from several papers.
Each line is one published result; the experiments were not run side by side.
PKM: Pyruvate kinase PKM (PKM, Homo sapiens, UniProt P14618)
SIRT6: NAD-dependent protein deacylase sirtuin-6 (SIRT6, Homo sapiens, UniProt Q8N6T7)
HTR6: 5-hydroxytryptamine receptor 6 (HTR6, Homo sapiens, UniProt P50406)

| SMILES | target | test | conditions | measurement | result |
| --- | --- | --- | --- | --- | --- |
| c1cncc(-c2cccc(Nc3nccc(NC4CCCCC4)n3)c2)c1 | Serine/threonine-protein kinase D3 (PRKD3, Homo sapiens, UniProt O94806) | binding, competition with immobilised ligand |  | Kd | 1.7 µM |
| c1cnc2cc3c(cc2n1)[C@@H]1CNC[C@H]3C1 | Neuronal acetylcholine receptor subunit alpha-4/beta-2 (Mus musculus, UniProt O70174+Q9ERK7) | ligand displacement, radioligand | cell membranes | Ki | 0.00299 µM |
| CC(C)[C@@H](CC[C@@H](C)[C@H]1CC[C@H]2[C@@H]3[C@H](O)C[C@H]4C[C@@H](NCCCNCCCCNCCCN)CC[C@]4(C)[C@H]3CC[C@]12C)OS(=O)(=O)O | Receptor-type tyrosine-protein phosphatase R (PTPRR, Homo sapiens, UniProt Q15256) | enzyme activity, inhibitor |  | Ki | 25 µM |
| CNc1cc2c(cc1S(=O)(=O)Nc1ccc(C)c(C)c1)CCC(=O)N2 | PKM | enzyme activity, activator |  | AC50 | 0.44 µM |
| NC(=O)c1ccc(C(=O)NOCc2ccc(Sc3cccc(F)c3)c(C(F)(F)F)c2)cc1 | SIRT6 | enzyme activity, inhibitor, fluorescence |  | IC50 | 1.02 µM |
| O=C1CCc2cc(S(=O)(=O)Nc3ccc4c(c3)OCCO4)ccc2N1 | PKM | enzyme activity, activator |  | AC50 | 11.1 µM |
| CC(=O)N=S(=O)(O)c1ccc(N/C=C2\C(=O)Nc3ccc4ncsc4c32)cc1 | Cyclin-dependent kinase 2 (CDK2, Homo sapiens, UniProt P24941) | binding |  | Kd | 0.526 µM |
| O=C1c2ccccc2CCN1CCCCN1CCN(c2cccc(Cl)c2Cl)CC1 | HTR6 | ligand displacement, radioligand |  | Ki | 0.544 µM |
| NC(=O)c1ccc(C(=O)NOCc2ccccc2Br)cc1 | SIRT6 | enzyme activity, inhibitor, fluorescence |  | IC50 | 9.55 µM |
| CCc1nccnc1OC | OR5K1 (Homo sapiens, UniProt Q8NHB7, A2T/T15M/Y193C) | cAMP, agonist |  | EC50 | 578 µM |
| CN(C)CCSc1nc2ccccc2cc1-c1ccccc1 | 5-hydroxytryptamine receptor 7 (HTR7, Homo sapiens, UniProt P34969) | ligand displacement, radioligand | cell membranes | Ki | 0.393 µM |
| Cc1cnc(-c2ccc(-c3ccc(NC(=O)Nc4c(F)cc(F)cc4F)cc3F)c3c2C(=O)NC3)[nH]1 | Vascular endothelial growth factor receptor 3 (FLT4, Homo sapiens, UniProt P35916) | binding, competition with immobilised ligand |  | Kd | 0.016 µM |
| CC(=O)Nc1ccc(C(=O)NOCc2ccccc2)cc1 | SIRT6 | enzyme activity, inhibitor, fluorescence |  | IC50 | 218 µM |
| CC(=O)N[C@H](C(=O)N[C@@H](CC(N)=O)C(=O)N[C@@H](CCCCN)C(=O)N[C@@H](C)C(=O)N[C@@H](CC(C)C)C(=O)N1CCC[C@H]1C(=O)N[C@@H](C)C(=O)N[C@@H](CC(C)C)C(=O)N1CCC[C@H]1C(=O)N[C@H](C(=O)N[C@@H](C)C(N)=O)C(C)C)C(C)C | Tyrosine-protein kinase Fyn, SH3 (FYN, Homo sapiens, UniProt P06241) | binding, ITC | pH 7 | Kd | 70 µM |
| CN(CC(=O)N(Cc1ccc2ccccc2c1)c1ccc(C(=O)O)c(O)c1)S(=O)(=O)c1c(F)c(F)c(F)c(F)c1F | Signal transducer and activator of transcription 3 (STAT3, Homo sapiens, UniProt P40763) | ligand displacement, FP |  | Ki | 32.5 µM |
| CC(C)c1nc2cc(OCCCCN3CCN(c4cccc5c4OCCO5)CC3)ccc2s1 | HTR6 | cell-free assay, radioligand |  | Ki | 2.3 µM |
| NC(=O)c1ccc(C(=O)NOCc2ccc(Sc3ccc(N)cc3)c(C(F)(F)F)c2)cc1 | SIRT6 | enzyme activity, inhibitor, fluorescence |  | IC50 | 1.8 µM |
| Cc1ccc(NS(=O)(=O)c2cc3c(cc2/C=C/c2ccccc2)NC(=O)CO3)cc1C | PKM | enzyme activity, activator |  | AC50 | > 20 µM |
| Cc1cccc(Sc2ccc(CONC(=O)c3ccc(C(N)=O)cc3)cc2C(F)(F)F)c1 | SIRT6 | enzyme activity, inhibitor, fluorescence |  | IC50 | 1.81 µM |
| Cc1cnc(C)c(C)n1 | OR5K1 (Homo sapiens, UniProt Q8NHB7, F62L) | cAMP, agonist |  | EC50 | 376 µM |
| NC(=O)c1ccc(C(=O)NOCc2ccc(Sc3ccccc3)c(C(F)(F)F)c2)cc1 | SIRT6 | enzyme activity, inhibitor, fluorescence |  | IC50 | 1.63 µM |
| Cc1ccc(NS(=O)(=O)c2cc3c(cc2N[C@@H](C)CO)CCC(=O)N3)cc1Cl | PKM | enzyme activity, activator |  | AC50 | 6.1 µM |
